# Source: ChEMBL document CHEMBL5329156, “Discovery and development of novel substituted monohydrazides as potent antifungal agents” (RSC Med Chem, 2023)
# Calls of active or inactive are those of the source. The calls are words filed in the database; no cut-off is given here.
# How the values were obtained:
# Candida albicans [1] = assay: Antifungal activity against Candida albicans ATCC 10231 assessed as fungal growth inhibition by double dilution method; type: functional
# Procedure, shortened: (§1)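 Broth microdilution after CLSI M27-A3/M38-A2 with minor changes. Single colony grown overnight in YPD at 35 °C, 200 rpm. Compound final range 0.06-31.3 µg/mL; incubated 48 h at 35 °C.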
# Candida albicans [2] = assay: Antifungal activity against Candida albicans ATCC 64124 assessed as fungal growth inhibition by double dilution method; type: functional
# Procedure, shortened: (§2)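 Broth microdilution after CLSI M27-A3/M38-A2 with minor modifications. A single colony was grown overnight in YPD at 35 °C with shaking at 200 rpm. Cells were mixed 1:1 with compound (final 0.06-31.3 µg/mL, from DMSO stocks) and incubated 48 h at 35 °C.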
# Candida albicans [3] = assay: Antifungal activity against itraconazole/fluconazole susceptible Candida albicans ATCC MYA-2876 assessed as fungal growth inhibition by double dilution method; type: functional; procedure, shortened: as §2
# Candida albicans [4] = assay: Antifungal activity against itraconazole/fluconazole resistant Candida albicans ATCC 90819 assessed as fungal growth inhibition by double dilution method; type: functional; procedure, shortened: as §2
# Candida albicans [5] = assay: Antifungal activity against itraconazole/fluconazole susceptible Candida albicans ATCC MYA-2310 assessed as fungal growth inhibition by double dilution method; type: functional; procedure, shortened: as §2
# Candida albicans [6] = assay: Antifungal activity against itraconazole/fluconazole resistant Candida albicans ATCC MYA-1237 assessed as fungal growth inhibition by double dilution method; type: functional; procedure, shortened: as §2
# Candida albicans [7] = assay: Antifungal activity against itraconazole/fluconazole resistant Candida albicans ATCC MYA-1003 assessed as fungal growth inhibition by double dilution method; type: functional; procedure, shortened: as §2
# Nakaseomyces glabratus [8] = assay: Antifungal activity against Candida glabrata ATCC 2001 assessed as fungal growth inhibition by double dilution method; type: functional; procedure, shortened: as §1
# Pichia kudriavzevii [9] = assay: Antifungal activity against Pichia kudriavzevii ATCC 6258 assessed as fungal growth inhibition by double dilution method; type: functional; procedure, shortened: as §1
# Nakaseomyces glabratus [10] = assay: Antifungal activity against Candida glabrata ATCC 22019 assessed as fungal growth inhibition by double dilution method; type: functional; procedure, shortened: as §1
# [Candida] auris [11] = Antifungal activity against Candida auris AR Bank # 0384 assessed as fungal growth inhibition by double dilution method; type: functional; details: Candidozyma auris; procedure, shortened: as §1
# [Candida] auris [12] = Antifungal activity against Candida auris AR Bank # 0390 assessed as fungal growth inhibition by double dilution method; type: functional; details: Candidozyma auris; procedure, shortened: as §1
# Cryptococcus neoformans = assay: Antifungal activity against Cryptococcus neoformans ATCC MYA-895 assessed as fungal growth inhibition by double dilution method; type: functional; procedure, shortened: as §1
# Aspergillus terreus = assay: Antifungal activity against Aspergillus terreus ATCC MYA-3633 assessed as fungal growth inhibition by double dilution method; type: functional
# Aspergillus fumigatus [13] = assay: Antifungal activity against Aspergillus fumigatus NRRL 163 assessed as fungal growth inhibition by double dilution method; type: functional
# Aspergillus flavus = assay: Antifungal activity against Aspergillus flavus ATCC MYA-3631 assessed as fungal growth inhibition by double dilution method; type: functional
# Aspergillus nidulans = assay: Antifungal activity against Aspergillus nidulans ATCC 38163 assessed as fungal growth inhibition by double dilution method; type: functional
# Aspergillus fumigatus [14] = assay: Antifungal activity against Aspergillus fumigatus NRRL 5109 assessed as fungal growth inhibition by double dilution method; type: functional
# Aspergillus fumigatus [15] = assay: Antifungal activity against Aspergillus fumigatus NRRL 6113 assessed as fungal growth inhibition by double dilution method; type: functional
# [Candida] auris [16] = Antifungal activity against Candida auris AR Bank # 381 assessed as fungal growth inhibition by double dilution method; type: functional; details: Candidozyma auris; procedure, shortened: as §1
# [Candida] auris [17] = Antifungal activity against Candida auris AR Bank # 382 assessed as fungal growth inhibition by double dilution method; type: functional; details: Candidozyma auris; procedure, shortened: as §1
# [Candida] auris [18] = Antifungal activity against Candida auris AR Bank # 383 assessed as fungal growth inhibition by double dilution method; type: functional; details: Candidozyma auris; procedure, shortened: as §1
# [Candida] auris [19] = Antifungal activity against Candida auris AR Bank # 384 assessed as fungal growth inhibition by double dilution method; type: functional; details: Candidozyma auris; procedure, shortened: as §1
# [Candida] auris [20] = Antifungal activity against Candida auris AR Bank # 385 assessed as fungal growth inhibition by double dilution method; type: functional; details: Candidozyma auris; procedure, shortened: as §1
# [Candida] auris [21] = Antifungal activity against Candida auris AR Bank # 386 assessed as fungal growth inhibition by double dilution method; type: functional; details: Candidozyma auris; procedure, shortened: as §1
# [Candida] auris [22] = Antifungal activity against Candida auris AR Bank # 387 assessed as fungal growth inhibition by double dilution method; type: functional; details: Candidozyma auris; procedure, shortened: as §1
# [Candida] auris [23] = Antifungal activity against Candida auris AR Bank # 388 assessed as fungal growth inhibition by double dilution method; type: functional; details: Candidozyma auris; procedure, shortened: as §1
# [Candida] auris [24] = Antifungal activity against Candida auris AR Bank # 389 assessed as fungal growth inhibition by double dilution method; type: functional; details: Candidozyma auris; procedure, shortened: as §1
# [Candida] auris [25] = Antifungal activity against Candida auris AR Bank # 390 assessed as fungal growth inhibition by double dilution method; type: functional; details: Candidozyma auris; procedure, shortened: as §1
# Candida duobushaemulonii [26] = assay: Antifungal activity against Candida duobushaemulonii AR Bank # 391 assessed as fungal growth inhibition by double dilution method; type: functional; details: Candidozyma duobushaemuli; procedure, shortened: as §1
# Candida duobushaemulonii [27] = assay: Antifungal activity against Candida duobushaemulonii AR Bank # 392 assessed as fungal growth inhibition by double dilution method; type: functional; details: Candidozyma duobushaemuli; procedure, shortened: as §1
# [Candida] haemuloni [28] = Antifungal activity against Candida haemulonii AR Bank # 393 assessed as fungal growth inhibition by double dilution method; type: functional; details: Candidozyma haemuli; procedure, shortened: as §1
# Candida duobushaemulonii [29] = assay: Antifungal activity against Candida duobushaemulonii AR Bank # 394 assessed as fungal growth inhibition by double dilution method; type: functional; details: Candidozyma duobushaemuli; procedure, shortened: as §1
# [Candida] haemuloni [30] = Antifungal activity against Candida haemulonii AR Bank # 395 assessed as fungal growth inhibition by double dilution method; type: functional; details: Candidozyma haemuli; procedure, shortened: as §1
# Kodamaea ohmeri = assay: Antifungal activity against Kodamaea ohmeri AR Bank # 396 assessed as fungal growth inhibition by double dilution method; type: functional; procedure, shortened: as §1
# Pichia kudriavzevii [31] = assay: Antifungal activity against Pichia kudriavzevii AR Bank # 397 assessed as fungal growth inhibition by double dilution method; type: functional; procedure, shortened: as §1
# Clavispora lusitaniae = assay: Antifungal activity against Clavispora lusitaniae AR Bank # 398 assessed as fungal growth inhibition by double dilution method; type: functional; procedure, shortened: as §1
# Saccharomyces cerevisiae [32] = assay: Antifungal activity against Saccharomyces cerevisiae AR Bank # 399 assessed as fungal growth inhibition by double dilution method; type: functional; procedure, shortened: as §1
# Saccharomyces cerevisiae [33] = assay: Antifungal activity against Saccharomyces cerevisiae AR Bank # 400 assessed as fungal growth inhibition by double dilution method; type: functional; procedure, shortened: as §1
# J774.A1 = assay: Cytotoxicity against J774A.1 cells assessed as reduction in cell viability at 31.3 microg/ml; type: toxicity, cell-based; details: mouse, dose 31.3 µg/ml
# Procedure, shortened: (§3)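 Cells in DMEM with 10% FBS and 1% Pen/Strep, seeded at 10,000 cells/well and held overnight at 37 °C, 5% CO2. Compounds added at final 31.3-0.12 µg/mL (0.05% DMSO vehicle) for 24 h. Resazurin then added for 6 h; fluorescence read at ex 560/em 590. Triton X-100 1% as positive control; values normalized to vehicle. Run in quadruplicate.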
# HEK293 = assay: Cytotoxicity against human HEK-293 cells assessed as reduction in cell viability at 31.3 microg/ml; type: toxicity, cell-based; details: dose 31.3 µg/ml; procedure, shortened: as §3
# Candida albicans [34] = assay: Antibiofilm activity against Candida albicans ATCC 10231 assessed as reduction in biofilm production at 1.96 to 3.9 microg/ml by biofilm formation assay; type: functional, organism-based; details: dose 1.96-3.9 µg/ml
smiles,measurement,setting,value
C[C@@H]1[C@H](O)[C@@H](C)/C=C/C=C/C=C/C=C/C=C/C=C/C=C/[C@H](O[C@@H]2O[C@H](C)[C@@H](O)[C@H](N)[C@@H]2O)C[C@@H]2O[C@](O)(C[C@@H](O)C[C@@H](O)[C@H](O)CC[C@@H](O)C[C@@H](O)CC(=O)O[C@H]1C)C[C@H](O)[C@H]2C(=O)O [AMPHOTERICIN B],MIC,Candida albicans [1],1.95 µg/mL
same,MIC,Candida albicans [2],1.95 µg/mL
same,MIC,Candida albicans [3],1.95 µg/mL
same,MIC,Candida albicans [4],0.98 µg/mL
same,MIC,Candida albicans [5],0.98 µg/mL
same,MIC,Candida albicans [6],1.95 µg/mL
same,MIC,Candida albicans [7],0.98 µg/mL
same,MIC,Nakaseomyces glabratus [8],0.98 µg/mL
same,MIC,Pichia kudriavzevii [9],0.98 µg/mL
same,MIC,Nakaseomyces glabratus [10],0.98 µg/mL
same,MIC,[Candida] auris [11],1.95 µg/mL
same,MIC,[Candida] auris [12],1.95 µg/mL
same,MIC,Cryptococcus neoformans,7.8 µg/mL
same,MIC,Aspergillus terreus,3.9 µg/mL
same,MIC,Aspergillus fumigatus [13],0.98 µg/mL
same,MIC,Aspergillus flavus,31.3 µg/mL
same,MIC,Aspergillus nidulans,15.6 µg/mL
same,MIC,Aspergillus fumigatus [14],0.98 µg/mL
same,MIC,Aspergillus fumigatus [15],1.95 µg/mL
same,MIC,[Candida] auris [16],0.98 µg/mL
same,MIC,[Candida] auris [17],0.98 µg/mL
same,MIC,[Candida] auris [18],1.95 µg/mL
same,MIC,[Candida] auris [19],1.95 µg/mL
same,MIC,[Candida] auris [20],1.95 µg/mL
same,MIC,[Candida] auris [21],0.98 µg/mL
same,MIC,[Candida] auris [22],0.98 µg/mL
same,MIC,[Candida] auris [23],1.95 µg/mL
same,MIC,[Candida] auris [24],1.95 µg/mL
same,MIC,[Candida] auris [25],1.95 µg/mL
same,MIC,Candida duobushaemulonii [26],7.8 µg/mL
same,MIC,Candida duobushaemulonii [27],7.8 µg/mL
same,MIC,[Candida] haemuloni [28],15.6 µg/mL
same,MIC,Candida duobushaemulonii [29],0.98 µg/mL
same,MIC,[Candida] haemuloni [30],3.9 µg/mL
same,MIC,Kodamaea ohmeri,1.95 µg/mL
same,MIC,Pichia kudriavzevii [31],0.49 µg/mL
same,MIC,Clavispora lusitaniae,3.9 µg/mL
same,MIC,Saccharomyces cerevisiae [32],15.6 µg/mL
same,MIC,Saccharomyces cerevisiae [33],1.95 µg/mL
same,Activity,J774.A1,Non-Toxic
same,Activity,HEK293,Non-Toxic
O=C(NNc1cc(F)ccc1F)c1ccccn1,MIC,Candida albicans [1],0.12 µg/mL
same,MIC,Candida albicans [2],1.95 µg/mL
same,MIC,Candida albicans [3],3.9 µg/mL
same,MIC,Candida albicans [4],0.98 µg/mL
same,MIC,Candida albicans [5],1.95 µg/mL
same,MIC,Candida albicans [6],1.95 µg/mL
same,MIC,Candida albicans [7],0.98 µg/mL
same,MIC,Nakaseomyces glabratus [8],3.9 µg/mL
same,MIC,Pichia kudriavzevii [9],0.24 µg/mL
same,MIC,Nakaseomyces glabratus [10],3.9 µg/mL
same,MIC,[Candida] auris [11],0.24 µg/mL
same,MIC,[Candida] auris [12],0.98 µg/mL
same,MIC,Cryptococcus neoformans,0.49 µg/mL
same,MIC,Aspergillus terreus,0.98 µg/mL
same,MIC,Aspergillus fumigatus [13],> 31.3 µg/mL
same,MIC,Aspergillus flavus,3.9 µg/mL
same,MIC,Aspergillus nidulans,0.49 µg/mL
same,MIC,Aspergillus fumigatus [14],15.6 µg/mL
same,MIC,Aspergillus fumigatus [15],> 31.3 µg/mL
same,MIC,[Candida] auris [16],1.95 µg/mL
same,MIC,[Candida] auris [17],0.24 µg/mL
same,MIC,[Candida] auris [18],0.49 µg/mL
same,MIC,[Candida] auris [19],1.95 µg/mL
same,MIC,[Candida] auris [20],0.49 µg/mL
same,MIC,[Candida] auris [21],0.12 µg/mL
same,MIC,[Candida] auris [22],0.49 µg/mL
same,MIC,[Candida] auris [23],0.49 µg/mL
same,MIC,[Candida] auris [24],0.49 µg/mL
same,MIC,[Candida] auris [25],0.98 µg/mL
same,MIC,Candida duobushaemulonii [26],0.49 µg/mL
same,MIC,Candida duobushaemulonii [27],0.24 µg/mL
same,MIC,[Candida] haemuloni [28],0.98 µg/mL
same,MIC,Candida duobushaemulonii [29],0.24 µg/mL
same,MIC,[Candida] haemuloni [30],0.24 µg/mL
same,MIC,Kodamaea ohmeri,0.12 µg/mL
same,MIC,Pichia kudriavzevii [31],0.24 µg/mL
same,MIC,Clavispora lusitaniae,0.49 µg/mL
same,MIC,Saccharomyces cerevisiae [32],1.95 µg/mL
same,MIC,Saccharomyces cerevisiae [33],1.95 µg/mL
same,Activity,Candida albicans [34],inactive
